Measured values from ChEMBL document CHEMBL1129311, “Antitumor agents. 166. Synthesis and biological evaluation of 5,6,7,8-substituted-2-phenylthiochromen-4-ones” (J Med Chem, 1996).
Converted amounts (≈) assume the structure as drawn. The source made the active and inactive calls. The rule behind the calls is not given here.

Assays:
A549 = assay: Effective dose against 50% reduction in Human lung carcinoma (A-549) cell number after 3-day incubation.; format: functional, cell-based
RPMI [1] = assay: Effective dose against 50% reduction in Human melanoma (RPMI)cell number after 3-day incubation; - indicates inactive; format: functional, cell-based
TE-671 [2] = assay: Effective dose against 50% reduction in Human CNS tumor (TE671) cell number after 3-day incubation; - indicates inactive; format: functional, cell-based
P388 [3] = assay: Effective dose against 50% reduction in Murine leukemia (P-388) cell number after 3-day incubation; - indicates inactive; format: functional, cell-based; details: Mus musculus
KB [4] = assay: Effective dose against 50% reduction in Human epidermoid carcinoma of the nasopharynx (KB) cell number after 3-day incubation; - indicates inactive; format: functional, cell-based
HCT-8 [5] = assay: Effective dose against 50% reduction in Human ileocecal carcinoma (HCT-8) cell number after 3-day incubation.; format: functional, cell-based
H9 [6] = assay: Inhibitory activity against growth of uninfected H9 lymphocytes; format: functional, cell-based; details: Homo sapiens
How it was run: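 Uninfected H9 cultures exposed to compound diluted in medium for 4 days at 37 °C. Cell density counted in a Coulter counter; IC₅₀ determined.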

[7] = molecular target: T1, DNA topoisomerase 1 (Homo sapiens) (UniProt P11387); assay: Inhibitory activity against DNA topoisomerase I at dose 100 uM
T1 sequence (whole entry): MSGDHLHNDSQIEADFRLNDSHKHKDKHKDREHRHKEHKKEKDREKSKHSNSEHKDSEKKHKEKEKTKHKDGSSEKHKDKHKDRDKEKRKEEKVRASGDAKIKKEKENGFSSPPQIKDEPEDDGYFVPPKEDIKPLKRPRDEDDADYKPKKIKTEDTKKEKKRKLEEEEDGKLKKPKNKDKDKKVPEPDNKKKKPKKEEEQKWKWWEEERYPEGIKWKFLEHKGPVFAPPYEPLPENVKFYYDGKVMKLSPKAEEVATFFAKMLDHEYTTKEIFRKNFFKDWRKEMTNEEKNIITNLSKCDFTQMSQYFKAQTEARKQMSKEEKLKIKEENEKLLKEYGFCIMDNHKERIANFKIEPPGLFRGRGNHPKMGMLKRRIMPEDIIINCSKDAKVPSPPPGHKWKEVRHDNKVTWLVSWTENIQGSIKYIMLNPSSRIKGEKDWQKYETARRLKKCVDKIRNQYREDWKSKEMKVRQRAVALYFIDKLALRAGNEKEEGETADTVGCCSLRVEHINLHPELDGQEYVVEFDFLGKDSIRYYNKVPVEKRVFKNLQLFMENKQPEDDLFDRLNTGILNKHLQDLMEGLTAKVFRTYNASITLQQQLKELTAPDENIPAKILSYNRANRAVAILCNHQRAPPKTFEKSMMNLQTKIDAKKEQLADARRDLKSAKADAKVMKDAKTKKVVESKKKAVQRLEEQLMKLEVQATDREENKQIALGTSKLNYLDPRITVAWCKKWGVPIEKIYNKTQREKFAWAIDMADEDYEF
How it was run: (§1)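 Topo I activity read as ATP-independent relaxation of supercoiled plasmid DNA. Test compound at 100 µM; % inhibition is relative to enzyme and DNA control reactions. Camptothecin served as the positive inhibitor control.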

[8] = Therapeutic index valued has been determined in H9 cells; format: cell-based; details: human, read-out: Therapeutic index
H9 [9] = assay: Effective dose against growth of HIV infected H9 lymphocytes; format: functional; details: Homo sapiens, read-out: ED50 (the source's name)
KB [10] = assay: Cellular protein-linked DNA breaks in KB oral carcinoma cell culture treated in triplicate at 50 uM for 1 hr; format: functional, Homo sapiens
How it was run: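 Read-out is potassium-SDS precipitable cpm in treated KB cultures, expressed as fold.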

P388 [11] = assay: Effective dose against 50% reduction in Murine leukemia (P-388) cell number after 3-day incubation; format: functional; details: Mus musculus, P388, 72 h; read-out: ED50 (the source's name)
[12] = molecular target: T2, DNA topoisomerase II (Homo sapiens) (UniProt P11388+Q02880); assay: Inhibitory activity against DNA topoisomerase II at dose 100 uM; format: protein assay
How it was run: (§2)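 Topo II activity read as ATP-dependent unknotting of P4 DNA. Test compound at 100 µM; % inhibition is relative to enzyme and DNA control reactions. VP-16 served as the reference inhibitor.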

RPMI [13] = assay: Effective dose against 50% reduction in Human melanoma (RPMI)cell number after 3-day incubation; format: functional; details: 72 h, read-out: ED50 (the source's name)
TE-671 [14] = assay: Effective dose against 50% reduction in Human CNS tumor (TE671) cell number after 3-day incubation; format: functional; details: TE-671, 72 h, read-out: ED50 (the source's name)
[15] = molecular target: T1, DNA topoisomerase 1 (Homo sapiens); assay: Inhibitory activity against Human DNA topoisomerase I at dose 100 uM; how it was run: as §1
HCT-8 [16] = assay: Effective dose against 50% reduction in Human ileocecal carcinoma (HCT-8) cell number after 3-day incubation; format: functional; details: HCT-8, 72 h, read-out: ED50 (the source's name)
[17] = molecular target: T2, DNA topoisomerase II (Homo sapiens); assay: Inhibitory activity against Human DNA topoisomerase II at dose 100 uM; format: protein assay; how it was run: as §2
KB [18] = assay: Effective dose against 50% reduction in Human epidermoid carcinoma of the nasopharynx (KB) cell number after 3-day incubation; format: functional; details: 72 h, read-out: ED50 (the source's name)
Tubulin alpha chain = Tubulin alpha chain (Sus scrofa, UniProt P02550); assay: Inhibitory activity of the compound against tubulin polymerization; format: functional
Tubulin alpha chain, sequence (P02550 whole entry, looked up): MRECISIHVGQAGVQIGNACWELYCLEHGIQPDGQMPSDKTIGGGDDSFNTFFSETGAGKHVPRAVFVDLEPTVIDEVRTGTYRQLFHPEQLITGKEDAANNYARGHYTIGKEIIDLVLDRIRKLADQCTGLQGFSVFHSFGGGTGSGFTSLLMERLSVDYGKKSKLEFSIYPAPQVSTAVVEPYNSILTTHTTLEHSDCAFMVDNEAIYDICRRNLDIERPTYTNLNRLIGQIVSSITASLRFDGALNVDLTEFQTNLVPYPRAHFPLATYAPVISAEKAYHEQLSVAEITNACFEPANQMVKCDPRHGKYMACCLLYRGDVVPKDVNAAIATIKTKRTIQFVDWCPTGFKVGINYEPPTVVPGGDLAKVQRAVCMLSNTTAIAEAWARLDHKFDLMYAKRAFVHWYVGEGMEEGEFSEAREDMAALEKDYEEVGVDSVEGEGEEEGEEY

[19] = system: Medulloblastoma tumour cell line; assay: Effective dose against medulloblastoma tumor cell lines; format: functional; details: read-out: ED50 (the source's name)
[20] = molecular target: T2, DNA topoisomerase II (Homo sapiens); assay: Inhibitory activity against human DNA topoisomerase II at dose 100 uM; format: protein assay; how it was run: as §2
[21] = molecular target: T1, DNA topoisomerase 1 (Homo sapiens); assay: Inhibitory activity against human DNA topoisomerase I at dose 100 uM; how it was run: as §1

| SMILES | EC50 (P388 [11]) [µg/mL] | EC50 (RPMI [13]) [µg/mL] | EC50 (HCT-8 [16]) [µg/mL] | EC50 (KB [18]) [µg/mL] | ED50 (A549) | ED50 (TE-671 [2]) | ED50 (HCT-8 [5]) | also measured |
| --- | --- | --- | --- | --- | --- | --- | --- | --- |
| COc1ccc2sc(-c3ccccc3)cc(=O)c2c1 | – | – | – | – | inactive | inactive | inactive | ED50 (RPMI [1]): inactive; ED50 (P388 [3]): inactive; ED50 (KB [4]): inactive |
| O=c1cc(-c2ccccc2)[s+]([O-])c2ccccc12 (centres undefined) | 1.18 (≈ 4.64 µM) | 5.5 (≈ 21.6 µM) | 5.79 (≈ 22.8 µM) | 5.5 (≈ 21.6 µM) | inactive | – | – | Activity (KB [10]): 1; EC50 (TE-671 [14]): 3.66 µg/mL (≈ 14.4 µM); inhibition [15]: 100%; inhibition [17]: 0% |
| COc1cccc(-c2cc(O)c3cc(N4CCCC4)ccc3n2)c1 | – | – | – | – | – | – | – | inhibition [12]: 0% |
| COc1ccc(-c2oc3c(OC)c(OC)c(OC)c(O)c3c(=O)c2OC)cc1O | – | – | – | – | – | – | – | IC50 (Tubulin alpha chain): 830 nM |
| COc1cc(-c2oc3c(OC)c(OC)c(OC)c(O)c3c(=O)c2OC)ccc1O | – | – | – | – | – | – | – | EC50 [19]: 0.99 µg/mL (≈ 2.45 µM) |

Further lines, with some results ahead:

| EC50 (P388 [11]) [µg/mL] | EC50 (RPMI [13]) [µg/mL] | EC50 (HCT-8 [16]) [µg/mL] | EC50 (KB [18]) [µg/mL] | SMILES | ED50 (A549) | ED50 (TE-671 [2]) | ED50 (HCT-8 [5]) | also measured |
| --- | --- | --- | --- | --- | --- | --- | --- | --- |
| 9.31 (≈ 36.8 µM) | – | – | – | Nc1cccc2sc(-c3ccccc3)cc(=O)c12 | inactive | inactive | inactive | IC50 (H9 [6]): 50 µg/mL (≈ 197 µM); inhibition [7]: 100%; ED50 (RPMI [1]): inactive; selectivity ratio [8]: 2.5; EC50 (H9 [9]): 20 µg/mL (≈ 78.9 µM); Activity (KB [10]): 1; ED50 (KB [4]): inactive; inhibition [12]: 0% |
| 7.46 (≈ 29.4 µM) | 5.5 (≈ 21.7 µM) | – | – | Nc1cccc2c(=O)cc(-c3ccccc3)sc12 | inactive | inactive | inactive | IC50 (H9 [6]): 15 µg/mL (≈ 59.2 µM); selectivity ratio [8]: 3.8; EC50 (H9 [9]): 4 µg/mL (≈ 15.8 µM); ED50 (KB [4]): inactive |
| – | – | 9.16 (≈ 34.1 µM) | 5.5 (≈ 20.5 µM) | COc1ccc2c(=O)cc(-c3ccccc3)sc2c1 | inactive | inactive | – | ED50 (RPMI [1]): inactive; ED50 (P388 [3]): inactive |
| – | 8.89 (≈ 29.8 µM) | 9.33 (≈ 31.3 µM) | 4.23 (≈ 14.2 µM) | COc1cc2sc(-c3ccccc3)cc(=O)c2cc1OC | inactive | inactive | – | ED50 (P388 [3]): inactive |
| 0.61 (≈ 1.86 µM) | 5.5 (≈ 16.7 µM) | 6.35 (≈ 19.3 µM) | 5.5 (≈ 16.7 µM) | COc1cccc(-c2cc(=O)c3cc(OC)c(OC)cc3s2)c1 | inactive | inactive | – | – |
| 4.83 (≈ 13.6 µM) | 5.5 (≈ 15.5 µM) | – | 5.5 (≈ 15.5 µM) | CC(=O)Oc1cc2sc(-c3ccccc3)cc(=O)c2cc1OC(C)=O | inactive | – | inactive | IC50 (H9 [6]): 3 µg/mL (≈ 8.47 µM); inhibition [20]: 100%; selectivity ratio [8]: 4.6; EC50 (H9 [9]): 0.65 µg/mL (≈ 1.83 µM); Activity (KB [10]): 1; EC50 (TE-671 [14]): 4.58 µg/mL (≈ 12.9 µM); inhibition [21]: 0% |
